Assay results taken from ChEMBL document CHEMBL4673243, “Discovery of 9-Cyclopropylethynyl-2-((S)-1-[1,4]dioxan-2-ylmethoxy)-6,7-dihydropyrimido[6,1-a]isoquinolin-4-one (GLPG1205), a Unique GPR84 Negative Allosteric Modulator Undergoing Evaluation in a Phase II Clinical Trial” (J Med Chem, 2020).
Values after ≈ are worked out from the molar mass of the structure shown. Blank lines part the entries; values can stand above or below the compound they belong to.

Legend:
[1] = biological target: 3',5'-cyclic-AMP phosphodiesterase 4A (Homo sapiens, UniProt P27815); test: Inhibition of recombinant human PDE4A overexpressed in HEK293 cells assessed as reduction in cAMP hydrolysis by HTRF based immunoassay; format: cell-based; conditions: read-out: IC50
Summary of the method: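 Human PDE4A from lysate of HEK293 cells overexpressing the enzyme hydrolyses cAMP; remaining cAMP measured by HTRF competitive immunoassay (d2-labelled cAMP vs cryptate anti-cAMP antibody), signal inversely proportional to cAMP; IC50 determined.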

in vitro [2] = conditions: mouse, liver microsomes
Cytochrome P450 3A4 [3] = biological target: T1, Cytochrome P450 3A4 (Homo sapiens, UniProt P08684); test: Inhibition of human CYP3A4 in human liver microsomes using testosterone as substrate and in presence of co-factor preincubated for 20 mins followed by substrate addition by LC-MS/MS analysis
Cytochrome P450 3A4 [4] = biological target: T1, Cytochrome P450 3A4; test: Inhibition of CYP3A4 in human liver microsomes using midazolam as substrate and in presence of co-factor preincubated for 20 mins followed by substrate addition by LC-MS/MS analysis
Cytochrome P450 2C19 = Cytochrome P450 2C19 (Homo sapiens, UniProt P33261); test: Inhibition of CYP2C19 in human liver microsomes using probe substrate and in presence of co-factor preincubated for 20 mins followed by substrate addition by LC-MS/MS analysis
Cytochrome P450 1A2 = biological target: T2, Cytochrome P450 1A2 (Homo sapiens, UniProt P05177); test: Inhibition of CYP1A2 in human liver microsomes using probe substrate and in presence of co-factor preincubated for 20 mins followed by substrate addition by LC-MS/MS analysis
T2 sequence (P05177 whole entry): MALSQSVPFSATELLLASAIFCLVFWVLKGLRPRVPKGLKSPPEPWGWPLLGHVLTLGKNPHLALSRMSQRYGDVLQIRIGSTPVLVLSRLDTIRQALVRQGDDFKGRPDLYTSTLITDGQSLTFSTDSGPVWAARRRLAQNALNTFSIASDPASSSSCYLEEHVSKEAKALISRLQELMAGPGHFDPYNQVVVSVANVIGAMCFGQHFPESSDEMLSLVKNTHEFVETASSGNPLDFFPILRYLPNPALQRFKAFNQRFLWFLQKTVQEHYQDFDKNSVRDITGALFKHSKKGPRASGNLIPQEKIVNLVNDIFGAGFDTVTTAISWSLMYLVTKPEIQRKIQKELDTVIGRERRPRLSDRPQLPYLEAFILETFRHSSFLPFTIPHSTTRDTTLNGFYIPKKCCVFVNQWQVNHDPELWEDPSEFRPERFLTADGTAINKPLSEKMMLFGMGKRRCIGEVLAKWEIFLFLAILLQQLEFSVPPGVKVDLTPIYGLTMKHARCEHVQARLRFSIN

[5] = Inhibition of embelin-induced migration of human neutrophils preincubated for 30 mins followed by embelin addition and measured after 1 hr by ATPlite luminescence assay; conditions: Neutrophil
[6] = Thermodynamic solubility of compound at pH 3; conditions: buffer
[7] = Thermodynamic solubility of compound at pH 7.4; conditions: buffer
[8] = Apparent permeability from apical to basolateral in human Caco2 cells at 10 uM measured after 60 mins by lucifer yellow dye based LC-MS/MS analysis; conditions: Caco-2
[9] = Plasma protein binding in mouse at 5 uM measured after 4 hrs by LC-MS/MS analysis
[10] = Plasma protein binding in rat at 5 uM measured after 4 hrs by LC-MS/MS analysis
[11] = Plasma protein binding in human at 5 uM measured after 4 hrs by LC-MS/MS analysis
[12] = Plasma protein binding in dog at 5 uM measured after 4 hrs by LC-MS/MS analysis
[13] = Inhibition of embelin-induced migration of rat neutrophils preincubated for 30 mins followed by embelin addition and measured after 1 hr by celltiter-glo assay; conditions: Neutrophil
Neutrophil = test: Inhibition of dog neutrophil cell migration; conditions: Canis lupus familiaris
[14] = biological target: Cytochrome P450 2C9 (Homo sapiens) (UniProt P11712)
[15] = biological target: Cytochrome P450 2D6 (Homo sapiens) (UniProt P10635)
physchem [16] = conditions: aqueous solution with 2% DMSO, pH 7.4
physchem [17] = conditions: aqueous solution with 2% DMSO, pH 3
in vitro [18] = conditions: human, liver microsomes
in vitro [19] = conditions: mouse, cryopreserved hepatocytes
in vitro [20] = conditions: human, cryopreserved hepatocytes
in vitro [21] = conditions: mouse, cryopreserved hepatocytes; remark: listed apart in the source
in vitro [22] = conditions: rat, cryopreserved hepatocytes
in vitro [23] = conditions: dog, cryopreserved hepatocytes
in vitro [24] = conditions: human, cryopreserved hepatocytes; remark: listed apart in the source
in vitro [25] = conditions: rat, liver microsomes
in vitro [26] = conditions: dog, liver microsomes
in vitro [27] = conditions: rat, cryopreserved hepatocytes; remark: listed apart in the source
in vitro [28] = conditions: dog, cryopreserved hepatocytes; remark: listed apart in the source

3',5'-cyclic-AMP phosphodiesterase 4A, sequence (P27815 whole entry): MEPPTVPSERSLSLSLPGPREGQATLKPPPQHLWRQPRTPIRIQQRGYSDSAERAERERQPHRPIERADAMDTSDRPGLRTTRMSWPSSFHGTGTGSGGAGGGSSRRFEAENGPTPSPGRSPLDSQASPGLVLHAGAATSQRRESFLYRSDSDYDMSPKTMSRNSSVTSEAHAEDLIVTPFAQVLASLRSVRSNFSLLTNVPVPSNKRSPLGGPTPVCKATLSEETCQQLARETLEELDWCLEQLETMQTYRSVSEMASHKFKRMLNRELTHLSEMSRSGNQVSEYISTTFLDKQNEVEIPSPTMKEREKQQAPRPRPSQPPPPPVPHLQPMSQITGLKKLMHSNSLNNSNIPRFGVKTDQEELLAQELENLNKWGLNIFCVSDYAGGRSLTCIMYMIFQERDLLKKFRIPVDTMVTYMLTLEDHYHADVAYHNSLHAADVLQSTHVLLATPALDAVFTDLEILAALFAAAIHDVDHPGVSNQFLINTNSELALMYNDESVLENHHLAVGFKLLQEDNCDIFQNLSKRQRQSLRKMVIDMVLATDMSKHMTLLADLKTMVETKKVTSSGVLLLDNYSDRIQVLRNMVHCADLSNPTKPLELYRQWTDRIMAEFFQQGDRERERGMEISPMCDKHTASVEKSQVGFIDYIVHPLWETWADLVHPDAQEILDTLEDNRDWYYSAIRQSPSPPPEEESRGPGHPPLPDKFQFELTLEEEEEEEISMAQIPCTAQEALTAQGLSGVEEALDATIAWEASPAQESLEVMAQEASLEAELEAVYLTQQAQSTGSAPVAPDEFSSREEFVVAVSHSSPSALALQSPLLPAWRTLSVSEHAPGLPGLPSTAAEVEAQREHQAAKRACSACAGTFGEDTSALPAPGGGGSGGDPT
T1 sequence (P08684 whole entry): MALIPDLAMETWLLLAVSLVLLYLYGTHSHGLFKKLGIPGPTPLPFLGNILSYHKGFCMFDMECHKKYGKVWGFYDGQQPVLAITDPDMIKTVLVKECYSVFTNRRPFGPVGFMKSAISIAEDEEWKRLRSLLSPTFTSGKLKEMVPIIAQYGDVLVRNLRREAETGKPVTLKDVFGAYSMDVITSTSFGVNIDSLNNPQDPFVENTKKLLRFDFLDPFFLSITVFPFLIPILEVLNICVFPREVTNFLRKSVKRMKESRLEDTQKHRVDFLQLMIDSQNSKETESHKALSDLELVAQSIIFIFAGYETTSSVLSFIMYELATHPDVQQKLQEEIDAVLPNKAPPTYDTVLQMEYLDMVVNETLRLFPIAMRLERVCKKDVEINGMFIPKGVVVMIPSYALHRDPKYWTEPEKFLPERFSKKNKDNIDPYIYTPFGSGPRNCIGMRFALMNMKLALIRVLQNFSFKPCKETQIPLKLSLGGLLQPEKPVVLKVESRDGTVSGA
Cytochrome P450 2D6 (Homo sapiens), sequence (P10635 whole entry, looked up): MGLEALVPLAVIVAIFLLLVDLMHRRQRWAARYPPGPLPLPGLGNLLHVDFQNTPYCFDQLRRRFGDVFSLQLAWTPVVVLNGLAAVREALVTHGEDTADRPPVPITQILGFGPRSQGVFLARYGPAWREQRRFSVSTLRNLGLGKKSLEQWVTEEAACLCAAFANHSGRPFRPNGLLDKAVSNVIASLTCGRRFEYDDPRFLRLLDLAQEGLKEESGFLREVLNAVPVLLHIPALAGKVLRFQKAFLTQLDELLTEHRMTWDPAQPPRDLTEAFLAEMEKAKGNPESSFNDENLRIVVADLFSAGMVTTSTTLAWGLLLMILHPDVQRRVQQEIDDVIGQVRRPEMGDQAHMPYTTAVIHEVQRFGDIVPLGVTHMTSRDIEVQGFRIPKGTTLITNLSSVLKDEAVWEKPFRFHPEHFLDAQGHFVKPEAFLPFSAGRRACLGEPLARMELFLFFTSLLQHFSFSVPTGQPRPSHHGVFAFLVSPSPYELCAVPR
Cytochrome P450 2C9 (Homo sapiens), sequence (P11712 whole entry, looked up): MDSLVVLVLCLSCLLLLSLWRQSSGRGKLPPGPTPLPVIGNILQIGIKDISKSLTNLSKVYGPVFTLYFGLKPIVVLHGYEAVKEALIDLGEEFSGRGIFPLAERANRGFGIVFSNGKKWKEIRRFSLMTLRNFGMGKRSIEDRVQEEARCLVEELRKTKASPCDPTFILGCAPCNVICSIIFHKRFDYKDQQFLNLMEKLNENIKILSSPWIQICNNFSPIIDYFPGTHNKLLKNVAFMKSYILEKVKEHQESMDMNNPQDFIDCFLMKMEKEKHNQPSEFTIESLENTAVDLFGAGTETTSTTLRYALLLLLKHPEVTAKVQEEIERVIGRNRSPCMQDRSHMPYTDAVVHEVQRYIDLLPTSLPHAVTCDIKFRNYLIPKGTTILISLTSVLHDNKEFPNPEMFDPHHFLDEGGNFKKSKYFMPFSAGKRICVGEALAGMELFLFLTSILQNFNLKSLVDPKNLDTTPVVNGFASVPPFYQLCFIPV
Cytochrome P450 2C19, sequence (P33261 whole entry): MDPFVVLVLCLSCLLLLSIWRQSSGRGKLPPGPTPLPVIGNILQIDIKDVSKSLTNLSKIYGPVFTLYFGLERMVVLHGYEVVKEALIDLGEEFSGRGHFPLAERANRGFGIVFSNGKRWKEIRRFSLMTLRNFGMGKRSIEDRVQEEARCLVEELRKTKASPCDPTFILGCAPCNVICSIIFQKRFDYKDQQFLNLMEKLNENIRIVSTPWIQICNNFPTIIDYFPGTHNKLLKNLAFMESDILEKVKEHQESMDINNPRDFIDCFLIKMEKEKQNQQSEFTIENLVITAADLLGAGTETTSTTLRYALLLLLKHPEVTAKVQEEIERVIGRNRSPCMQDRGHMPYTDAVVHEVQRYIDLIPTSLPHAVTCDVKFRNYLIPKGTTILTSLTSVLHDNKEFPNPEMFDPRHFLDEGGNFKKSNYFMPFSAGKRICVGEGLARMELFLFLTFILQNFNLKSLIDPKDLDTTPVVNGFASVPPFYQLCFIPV

SMILES: COc1ccc2c(c1)CCn1c-2cc(OCc2ncccc2F)nc1=O
IC50 [1]: > 10000 nM | CLint scaled at 0.5 h, 1 µM (in vitro [2]): 487 mL/min/kg

SMILES: COc1ccc2c(c1)CCn1c-2cc(OCc2ccccc2F)nc1=O
IC50 [1]: > 10000 nM | CLint scaled at 0.5 h, 1 µM (in vitro [2]): 1490 mL/min/kg

SMILES: COc1ccc2c(c1)CCn1c-2cc(OC[C@H]2COc3ncccc3O2)nc1=O
fraction unbound at 4 h, 5 µM [9]: 0.087 | fraction unbound at 4 h, 5 µM [10]: 0.021 | fraction unbound at 4 h, 5 µM [11]: 0.027 | CLint scaled at 0.5 h, 1 µM (in vitro [2]): 360 mL/min/kg | CLint scaled at 0.5 h, 1 µM (in vitro [18]): 35 mL/min/kg | CLint scaled at 1 µM (in vitro [19]): 182 mL/min/kg | CLint scaled at 1 µM (in vitro [20]): 13.3 mL/min/kg | CLint scaled at 0.5 h, 1 µM (in vitro [25]): 152 mL/min/kg

SMILES: CC(C)CC(O)C#Cc1ccc2c(c1)CCn1c-2cc(OCC2COCCO2)nc1=O (stereo not drawn)
CLint scaled at 0.5 h, 1 µM (in vitro [2]): 437 mL/min/kg | CLint scaled at 0.5 h, 1 µM (in vitro [25]): 255 mL/min/kg

SMILES: O=c1nc(OCc2ccccc2F)cc2n1CCc1ccccc1-2
IC50 [1]: > 10000 nM

The next lines start with results.

IC50 (Cytochrome P450 3A4 [3]): > 50000 nM | IC50 (Cytochrome P450 3A4 [4]): > 50000 nM | IC50 (Cytochrome P450 2C19): 18200 nM | IC50 (Cytochrome P450 1A2): > 100000 nM | IC50 [5]: 51 nM | solubility thermodynamic [6]: 17.6 µg/mL (≈ 46.5 µM) | solubility thermodynamic [7]: 9.49 µg/mL (≈ 25.1 µM) | Papp A→B at 1 h, 10 µM [8]: 31.2 ×10⁻⁶ cm/s | fraction unbound at 4 h, 5 µM [9]: 0.017 | fraction unbound at 4 h, 5 µM [10]: 0.037 | fraction unbound at 4 h, 5 µM [11]: 0.059 | fraction unbound at 4 h, 5 µM [12]: 0.033 | IC50 (Neutrophil): 111 nM | IC50 [14]: 1850 nM | IC50 [15]: 31600 nM | solubility (physchem [16]): 113 µg/mL (≈ 299 µM) | solubility (physchem [17]): 113 µg/mL (≈ 299 µM) | CLint scaled at 0.5 h, 1 µM (in vitro [2]): 98.3 mL/min/kg | CLint scaled at 0.5 h, 1 µM (in vitro [18]): 16 mL/min/kg | CLint scaled at 1 µM (in vitro [19]): < 72.8 mL/min/kg | CLint scaled at 1 µM (in vitro [20]): < 21.3 mL/min/kg | half-life at 1 µM (in vitro [21]): > 3.33 h | half-life at 1 µM (in vitro [22]): > 3.13 h | half-life at 1 µM (in vitro [23]): > 2.52 h | half-life at 1 µM (in vitro [24]): > 3.33 h | CLint scaled at 0.5 h, 1 µM (in vitro [25]): 82.8 mL/min/kg | CLint scaled at 0.5 h, 1 µM (in vitro [26]): 52.7 mL/min/kg | CLint scaled at 1 µM (in vitro [27]): < 35.3 mL/min/kg | CLint scaled at 1 µM (in vitro [28]): < 32 mL/min/kg
SMILES: O=c1nc(OC[C@H]2COCCO2)cc2n1CCc1cc(C#CC3CC3)ccc1-2
IC50 [13]: 153 nM

solubility (physchem [16]): 3 µg/mL (≈ 8.37 µM)
SMILES: CCCCCCOc1cc2n(c(=O)n1)CCc1cc(OC)c(OC)cc1-2

CLint scaled at 0.5 h, 1 µM (in vitro [2]): 463 mL/min/kg | CLint scaled at 0.5 h, 1 µM (in vitro [18]): 21.7 mL/min/kg | CLint scaled at 1 µM (in vitro [19]): 575 mL/min/kg | CLint scaled at 1 µM (in vitro [20]): 25 mL/min/kg
SMILES: COc1ccc2c(c1)CCn1c-2cc(OCC2CCCCO2)nc1=O (stereo not drawn)

IC50 [1]: 2170 nM | solubility (physchem [16]): 72 µg/mL (≈ 201 µM) | CLint scaled at 0.5 h, 1 µM (in vitro [2]): 175 mL/min/kg
SMILES: COc1cc2c(cc1OC)-c1cc(OCC3CCCO3)nc(=O)n1CC2 (stereo not drawn)

CLint scaled at 0.5 h, 1 µM (in vitro [2]): 2150 mL/min/kg | CLint scaled at 0.5 h, 1 µM (in vitro [18]): 33.3 mL/min/kg | CLint scaled at 1 µM (in vitro [19]): 647 mL/min/kg | CLint scaled at 1 µM (in vitro [20]): 23.3 mL/min/kg
SMILES: COc1ccc2c(c1)CCn1c-2cc(OCC2CCCO2)nc1=O (stereo not drawn)

IC50 [1]: 2110 nM | IC50 [5]: 128 nM | solubility (physchem [16]): 26 µg/mL (≈ 65.9 µM)
SMILES: COc1cc2c(cc1OC)-c1cc(OCCOc3ccccc3)nc(=O)n1CC2

IC50 [1]: 372 nM | solubility (physchem [16]): 26 µg/mL (≈ 68 µM) | CLint scaled at 0.5 h, 1 µM (in vitro [2]): 670 mL/min/kg
SMILES: COc1cc2c(cc1OC)-c1cc(OCc3ccccc3F)nc(=O)n1CC2
